# Assay results as given in ChEMBL document CHEMBL1154693, “Discovery of trans-4-[1-[[2,5-Dichloro-4-(1-methyl-3-indolylcarboxamido)phenyl]acetyl]-(4S)-methoxy-(2S)-pyrrolidinylmethoxy]cyclohexanecarboxylic acid: an orally active, selective very late antigen-4 antagonist” (J Med Chem, 2009).
# Key:
# Mus musculus [1] = test: Antiinflammatory activity in Ascaris suum antigen-induced BALB/c AnNCrj mouse asthma model assessed as inhibition of eosinophil infiltration in BAL fluid at 5 mg.kg, po bid administered 15 mins before and 8, 24 and 32 hrs after antigen challenge measured 48 hrs after antigen challenge; type: functional
# In short: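 Female BALB/c AnNCrj mice given cyclophosphamide 150 mg/kg po (day 0), sensitized ip with Ascaris suum extract plus alum on days 2 and 14, challenged intratracheally day 22. Compound in 0.5% MC/0.03% Tween 80 po 15 min before and 8, 24, 32 h after challenge; BAL at 48 h, eosinophils from total count times Wright-stained differential.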
# Mus musculus [2] = test: Toxicity in BALB/c AnNCrj mouse assessed as induction of cholestatic liver injury at 25 mg/kg, po for 2 days; type: organism-based; design: dose 25 mg/kg, route oral; conditions: in vivo, 48 h
# In short: (§1)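 Mice dosed iv at 50 mg/kg or orally at 25 or 200 (mg/kg)/day for 2 days, then assessed for liver injury.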
# Integrin alpha-4/beta-1 [3] = biological target: T1, Integrin alpha-4/beta-1 (Homo sapiens, UniProt P05556+P13612); test: Inhibition of europium labeled human VCAM1/Fc chimera binding to human VLA-4 alpha-4-beta-1 expressed in Chinese hamster 4B4 cells by fluorimetric assay; type: cell-based
# T1 sequence (P05556 whole entry): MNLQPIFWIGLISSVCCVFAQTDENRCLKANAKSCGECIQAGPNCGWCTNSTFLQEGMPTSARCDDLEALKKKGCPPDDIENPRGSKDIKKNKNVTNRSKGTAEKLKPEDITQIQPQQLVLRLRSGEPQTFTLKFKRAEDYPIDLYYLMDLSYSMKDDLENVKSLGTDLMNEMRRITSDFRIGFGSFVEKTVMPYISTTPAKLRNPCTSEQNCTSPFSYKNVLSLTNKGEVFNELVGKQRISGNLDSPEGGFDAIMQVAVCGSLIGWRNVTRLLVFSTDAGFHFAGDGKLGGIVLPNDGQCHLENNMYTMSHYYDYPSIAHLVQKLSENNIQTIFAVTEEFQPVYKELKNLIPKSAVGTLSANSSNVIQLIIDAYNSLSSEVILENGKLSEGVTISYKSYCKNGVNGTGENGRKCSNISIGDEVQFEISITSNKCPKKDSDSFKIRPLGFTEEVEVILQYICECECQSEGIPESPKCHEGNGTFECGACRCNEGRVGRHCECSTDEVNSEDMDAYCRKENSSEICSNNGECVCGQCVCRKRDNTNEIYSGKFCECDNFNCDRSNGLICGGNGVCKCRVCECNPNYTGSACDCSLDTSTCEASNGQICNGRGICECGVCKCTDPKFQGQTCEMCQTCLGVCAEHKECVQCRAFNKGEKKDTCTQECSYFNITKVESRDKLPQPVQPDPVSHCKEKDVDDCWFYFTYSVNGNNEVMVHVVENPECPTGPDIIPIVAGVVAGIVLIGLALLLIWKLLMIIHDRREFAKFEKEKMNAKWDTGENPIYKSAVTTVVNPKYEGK
# T1 sequence (P13612 whole entry): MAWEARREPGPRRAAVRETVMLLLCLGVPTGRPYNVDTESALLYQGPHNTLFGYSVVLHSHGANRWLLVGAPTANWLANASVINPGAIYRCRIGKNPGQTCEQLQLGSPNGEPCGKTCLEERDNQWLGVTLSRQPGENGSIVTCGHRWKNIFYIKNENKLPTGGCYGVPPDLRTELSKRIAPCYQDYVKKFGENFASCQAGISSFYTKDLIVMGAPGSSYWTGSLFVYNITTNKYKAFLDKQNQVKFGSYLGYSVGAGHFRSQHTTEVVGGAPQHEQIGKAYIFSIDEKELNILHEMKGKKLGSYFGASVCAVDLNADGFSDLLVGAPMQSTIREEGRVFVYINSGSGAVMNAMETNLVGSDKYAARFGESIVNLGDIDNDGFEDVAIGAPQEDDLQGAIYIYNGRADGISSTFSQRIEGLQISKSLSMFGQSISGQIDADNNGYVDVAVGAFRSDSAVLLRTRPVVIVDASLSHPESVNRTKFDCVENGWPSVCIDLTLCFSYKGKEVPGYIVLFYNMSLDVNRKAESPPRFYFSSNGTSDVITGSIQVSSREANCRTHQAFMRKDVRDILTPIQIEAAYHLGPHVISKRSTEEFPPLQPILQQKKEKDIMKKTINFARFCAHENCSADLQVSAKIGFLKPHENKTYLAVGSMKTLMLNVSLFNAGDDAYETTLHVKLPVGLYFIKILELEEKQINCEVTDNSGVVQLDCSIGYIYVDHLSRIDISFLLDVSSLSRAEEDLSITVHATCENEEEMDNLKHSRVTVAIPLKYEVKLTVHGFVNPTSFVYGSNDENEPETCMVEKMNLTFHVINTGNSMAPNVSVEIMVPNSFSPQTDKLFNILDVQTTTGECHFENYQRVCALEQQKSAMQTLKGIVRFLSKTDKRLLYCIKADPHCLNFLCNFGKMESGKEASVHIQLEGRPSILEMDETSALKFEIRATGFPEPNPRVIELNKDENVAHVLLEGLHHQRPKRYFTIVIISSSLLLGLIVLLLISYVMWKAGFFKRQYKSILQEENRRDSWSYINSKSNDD
# [4] = Drug level in BALB/c mouse serum at 10 mg/kg, po after 15 mins; type: ADME, organism-based; design: dose 10 mg/kg, route oral; conditions: read-out: Drug uptake
# In short: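 Serum (final 0.01-10%) assayed in the VLA-4/VCAM-1 binding assay, and concentration estimated from a calibration curve of compound spiked into untreated mouse serum.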
# Integrin alpha-4/beta-1 [5] = biological target: T1, Integrin alpha-4/beta-1; test: Inhibition of europium labeled human VCAM1/Fc chimera binding to human VLA-4 alpha-4-beta-1 expressed in Chinese hamster 4B4 cells in presence of 3% HSA by fluorimetric assay; type: cell-based
# In short: (§2)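 CHO-K1 4B4 cells transfected with human α4 and β1, plated at 3 × 10⁵ cells/mL and cultured 2 days, washed with HEPES pH 7.5 buffer containing Ca, Mg, Mn. Compound plus Eu-labeled human VCAM-1/Fc (final 1 nM), with or without human serum albumin, 60 min at room temperature; washed, Eu time-resolved fluorescence read; duplicates.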
# Mus musculus [6] = test: Toxicity in BALB/c AnNCrj mouse assessed as induction of cholestatic liver injury at 50 mg/kg, iv for 2 days; type: organism-based; design: dose 50 mg/kg, route intravenous; conditions: in vivo, 48 h; in short: as §1
# [7] = Clearance in Sprague-Dawley rat at 1 mg/kg, iv; type: ADME, organism-based; design: dose 1 mg/kg, route intravenous; conditions: in vivo
# In short: (§3)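 Male Sprague-Dawley rats (7 weeks), fasted 18 h, four per group. 1 mg/kg oral in 0.5% MC or iv in saline, each with 3 equiv NaOH. Plasma drawn at 0.08 (iv) or 0.25 (po), 0.5, 1, 2 and 6 h; LC/MS/MS quantitation, noncompartmental parameters.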
# [8] = Volume of distribution at steady state in Sprague-Dawley rat at 1 mg/kg, iv; type: ADME, organism-based; design: dose 1 mg/kg, route intravenous; conditions: in vivo, read-out: Vdss; in short: as §3
# [9] = Half life in Sprague-Dawley rat at 1 mg/kg, iv; type: ADME, organism-based; design: dose 1 mg/kg, route intravenous; conditions: in vivo; in short: as §3
# Integrin alpha-4/beta-1 [10] = biological target: T1, Integrin alpha-4/beta-1; test: Inhibition of europium labeled human VCAM1/Fc chimera binding to human VLA-4 alpha-4-beta-1 expressed in Chinese hamster 4B4 cells at 1.7 uM in presence of 3% HSA by fluorimetric assay; type: cell-based; in short: as §2
# Integrin alpha-4/beta-1 [11] = biological target: T1, Integrin alpha-4/beta-1; test: Inhibition of europium labeled human VCAM1/Fc chimera binding to human VLA-4 alpha-4-beta-1 expressed in Chinese hamster 4B4 cells at 1.8 uM in presence of 3% HSA by fluorimetric assay; type: cell-based; in short: as §2
IC50 (Integrin alpha-4/beta-1 [3]),concentration at 0.25 h [4],IC50 (Integrin alpha-4/beta-1 [5]),clearance [7],Vd [8],half-life [9],inhibition (Integrin alpha-4/beta-1 [10]),inhibition (Integrin alpha-4/beta-1 [11]),Compound,inhibition (INH) (Mus musculus [1]),Activity (Mus musculus [2]),Activity (Mus musculus [6])
5 nM,11400 ng/mL,284 nM,2.6 mL/min/kg,0.153 L/kg,54 min,–,–,Cn1cc(C(=O)Nc2cc(F)c(CC(=O)N3C[C@@H](F)C[C@H]3CO[C@H]3CC[C@H](C(=O)O)CC3)cc2Cl)c2ccccc21,57%,Toxic,Toxic
128 nM,–,–,–,–,–,19%,–,O=C(Nc1cc(F)c(CC(=O)N2C[C@@H](F)C[C@H]2CO[C@H]2CC[C@H](C(=O)O)CC2)cc1Cl)c1noc2ccccc12,–,–,–
47 nM,–,–,–,–,–,–,13%,Cc1c(F)cccc1Nc1nc2ccc(CC(=O)N3C[C@@H](F)C[C@H]3CO[C@H]3CC[C@H](C(=O)O)CC3)c(F)c2o1,–,–,–
